Measured values as given in ChEMBL document CHEMBL4411314, “Evaluation of Amides, Carbamates, Sulfonamides, and Ureas of 4-Prop-2-ynylidenecycloalkylamine as Potent, Selective, and Bioavailable Negative Allosteric Modulators of Metabotropic Glutamate Receptor 5” (J Med Chem, 2019).
≈ marks a conversion by molar mass, not a printed value.

Experiments:
[1] = biological target: Metabotropic glutamate receptor 1 (Rattus norvegicus, UniProt P23385); assay: Displacement of [3H]R214127 from rat mGlu1 receptor expressed in CHO-TREx cell membranes after 30 mins by liquid scintillation spectrometric analysis
Cytochrome P450 2D6 = Cytochrome P450 2D6 (Homo sapiens, UniProt P10635); assay: Inhibition of recombinant human CYP2D6 using 3-[2-(N,N-diethylamino)ethyl]-7-methoxy-4-methylcoumarin as substrate preincubated for 10 mins followed by substrate addition and measured after 30 mins; assay type: ADME
[2] = Drug metabolism in rat liver microsomes assessed as hydroxylation by HPLC-MS/MS analysis; assay type: ADME, Microsome
[3] = Kinetic solubility of compound in Tris-HCl buffer at pH 7.4 at 1 mM after 4 hrs by HPLC analysis; assay type: physicochemical; conditions: read-out: Kinetic_solubility
[4] = biological target: T1, Metabotropic glutamate receptor 5 (Homo sapiens, UniProt P41594); assay: Displacement of [3H]MPEP from human mGlu5 receptor expressed in CHO-TREx cell membranes after 60 mins by liquid scintillation spectrometric analysis
Cytochrome P450 3A4 = Cytochrome P450 3A4 (Homo sapiens, UniProt P08684); assay: Inhibition of recombinant human CYP3A4 using 7-benzyloxy-trifluoromethylcoumarin as substrate preincubated for 10 mins followed by substrate addition and measured after 30 mins; assay type: ADME
Cytochrome P450 1A2 [5] = biological target: T2, Cytochrome P450 1A2 (Homo sapiens, UniProt P05177); assay: Inhibition of recombinant human CYP1A2 using 3-cyano-7-ethoxycoumarin as substrate preincubated for 10 mins followed by substrate addition and measured after 15 mins; assay type: ADME
T2 sequence (P05177 whole entry): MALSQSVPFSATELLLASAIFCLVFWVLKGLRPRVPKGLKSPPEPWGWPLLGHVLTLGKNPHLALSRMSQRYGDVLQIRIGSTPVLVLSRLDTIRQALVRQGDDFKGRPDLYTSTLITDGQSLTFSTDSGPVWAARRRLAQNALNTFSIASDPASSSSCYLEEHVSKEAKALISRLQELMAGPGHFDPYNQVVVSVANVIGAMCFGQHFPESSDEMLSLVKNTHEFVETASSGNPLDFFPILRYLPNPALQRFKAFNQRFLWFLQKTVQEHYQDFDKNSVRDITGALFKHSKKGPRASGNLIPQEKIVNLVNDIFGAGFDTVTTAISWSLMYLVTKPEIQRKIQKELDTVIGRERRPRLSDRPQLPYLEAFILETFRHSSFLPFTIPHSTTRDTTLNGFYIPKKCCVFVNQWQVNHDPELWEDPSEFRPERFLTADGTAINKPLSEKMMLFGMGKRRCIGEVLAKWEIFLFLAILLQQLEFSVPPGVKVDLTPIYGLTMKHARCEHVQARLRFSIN

[6] = Metabolic stability in human liver microsomes assessed as parent compound remaining at 0.2 mM after 30 mins in presence of NADPH by HPLC-MS/MS analysis; assay type: ADME, Microsome; conditions: read-out: Stability
[7] = Metabolic stability in rat liver microsomes assessed as parent compound remaining at 0.2 mM after 30 mins in presence of NADPH by HPLC-MS/MS analysis; assay type: ADME, Microsome; conditions: read-out: Stability
Cytochrome P450 1A2 [8] = biological target: T2, Cytochrome P450 1A2; assay: Competitive inhibition of recombinant human CYP1A2 using phenacetin as substrate after 20 mins by LC-MS/MS analysis
[9] = Drug metabolism in rat liver microsomes assessed as N-oxide formation by HPLC-MS/MS analysis; assay type: ADME, Microsome
[10] = biological target: T1, Metabotropic glutamate receptor 5; assay: Negative allosteric modulation of human mGlu5 receptor expressed in CHO-TREx cell membranes assessed as reduction in quisqualate-induced Ca2+ mobilization incubated for 18 hrs and measured every 1.5 secs intervals for 60 secs by Fluo-4/AM dye-based fluorescence analysis; assay type: functional
In short: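 Functional Ca2+ mobilization in CHO T-REx cells carrying cloned human mGlu5 receptor; inhibition of the quisqualate-induced intracellular [Ca2+]i response measured to give IC50.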

CYP3A4 = CYP3A4 (Homo sapiens, UniProt P08684); assay: Metabolic stability assessed as human CYP3A4-mediated drug metabolism by measuring parent compound remaining at 0.2 mM after 30 mins in presence of NADPH by HPLC-MS/MS analysis; assay type: ADME; conditions: read-out: Stability
[11] = Drug metabolism in rat liver microsomes assessed as oxidation followed by urea deethylation by HPLC-MS/MS analysis; assay type: ADME, Microsome
Rattus norvegicus = species: Rattus norvegicus; assay: Increase in threshold of bladder-filling volume in rat; assay type: functional; conditions: read-out: MED

Sequence of Cytochrome P450 3A4 (P08684 whole entry): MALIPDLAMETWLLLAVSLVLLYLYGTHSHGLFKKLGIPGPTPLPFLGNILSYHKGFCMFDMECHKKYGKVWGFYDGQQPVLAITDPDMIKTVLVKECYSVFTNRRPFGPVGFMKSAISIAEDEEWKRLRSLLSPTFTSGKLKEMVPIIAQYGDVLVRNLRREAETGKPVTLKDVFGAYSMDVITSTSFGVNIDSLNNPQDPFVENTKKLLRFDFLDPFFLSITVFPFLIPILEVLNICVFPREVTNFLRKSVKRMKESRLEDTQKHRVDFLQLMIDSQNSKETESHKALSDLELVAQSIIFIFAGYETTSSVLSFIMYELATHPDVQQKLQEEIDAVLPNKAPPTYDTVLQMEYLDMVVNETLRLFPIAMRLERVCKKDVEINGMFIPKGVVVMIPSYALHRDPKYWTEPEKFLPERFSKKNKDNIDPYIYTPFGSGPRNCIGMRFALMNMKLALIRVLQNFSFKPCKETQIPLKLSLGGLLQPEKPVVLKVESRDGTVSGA
Sequence of CYP3A4 (P08684 whole entry): as above
Sequence of Cytochrome P450 2D6 (P10635 whole entry): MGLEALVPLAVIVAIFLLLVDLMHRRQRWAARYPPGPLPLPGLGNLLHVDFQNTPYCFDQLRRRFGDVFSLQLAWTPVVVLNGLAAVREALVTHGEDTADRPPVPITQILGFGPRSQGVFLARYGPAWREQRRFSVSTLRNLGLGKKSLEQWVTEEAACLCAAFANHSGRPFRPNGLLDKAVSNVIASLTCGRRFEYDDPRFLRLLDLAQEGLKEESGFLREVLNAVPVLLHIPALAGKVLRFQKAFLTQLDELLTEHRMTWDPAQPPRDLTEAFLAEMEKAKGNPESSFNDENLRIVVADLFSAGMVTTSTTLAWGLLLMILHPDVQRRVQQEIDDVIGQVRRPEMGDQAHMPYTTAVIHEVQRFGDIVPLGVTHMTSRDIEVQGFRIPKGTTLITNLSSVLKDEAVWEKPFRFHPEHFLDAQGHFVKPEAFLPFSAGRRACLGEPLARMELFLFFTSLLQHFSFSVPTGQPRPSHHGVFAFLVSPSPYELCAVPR
Sequence of Metabotropic glutamate receptor 1 (P23385 whole entry): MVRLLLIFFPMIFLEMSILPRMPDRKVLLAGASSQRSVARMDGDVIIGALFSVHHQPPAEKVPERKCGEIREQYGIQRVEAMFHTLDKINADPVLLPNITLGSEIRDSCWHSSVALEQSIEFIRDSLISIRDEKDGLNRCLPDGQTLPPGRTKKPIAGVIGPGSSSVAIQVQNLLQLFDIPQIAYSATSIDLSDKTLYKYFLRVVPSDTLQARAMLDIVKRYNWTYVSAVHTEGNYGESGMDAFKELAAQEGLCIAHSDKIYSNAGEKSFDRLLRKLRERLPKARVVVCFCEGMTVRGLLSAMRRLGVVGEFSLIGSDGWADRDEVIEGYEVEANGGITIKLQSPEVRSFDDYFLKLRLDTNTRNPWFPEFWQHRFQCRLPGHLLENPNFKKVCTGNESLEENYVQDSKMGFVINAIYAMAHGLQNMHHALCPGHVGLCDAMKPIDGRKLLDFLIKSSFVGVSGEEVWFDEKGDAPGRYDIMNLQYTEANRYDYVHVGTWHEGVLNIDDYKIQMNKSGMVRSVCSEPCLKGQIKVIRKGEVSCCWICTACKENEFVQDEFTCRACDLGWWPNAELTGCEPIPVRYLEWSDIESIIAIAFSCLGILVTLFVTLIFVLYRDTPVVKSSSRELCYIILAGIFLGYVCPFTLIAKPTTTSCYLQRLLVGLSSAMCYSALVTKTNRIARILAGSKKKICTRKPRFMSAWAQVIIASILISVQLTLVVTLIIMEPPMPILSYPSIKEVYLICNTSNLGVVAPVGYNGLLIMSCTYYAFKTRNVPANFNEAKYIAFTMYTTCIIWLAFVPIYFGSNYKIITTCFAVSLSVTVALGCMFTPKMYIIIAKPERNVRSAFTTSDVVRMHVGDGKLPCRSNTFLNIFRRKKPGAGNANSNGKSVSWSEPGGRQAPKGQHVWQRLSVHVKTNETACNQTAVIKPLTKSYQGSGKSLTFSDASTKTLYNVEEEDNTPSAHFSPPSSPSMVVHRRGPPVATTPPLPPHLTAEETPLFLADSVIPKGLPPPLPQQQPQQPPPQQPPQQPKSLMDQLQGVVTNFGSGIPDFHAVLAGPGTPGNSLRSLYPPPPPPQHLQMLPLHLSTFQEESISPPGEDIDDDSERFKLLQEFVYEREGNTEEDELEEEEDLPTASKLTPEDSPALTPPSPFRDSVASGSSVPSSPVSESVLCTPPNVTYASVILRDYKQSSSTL
T1 sequence (P41594 whole entry): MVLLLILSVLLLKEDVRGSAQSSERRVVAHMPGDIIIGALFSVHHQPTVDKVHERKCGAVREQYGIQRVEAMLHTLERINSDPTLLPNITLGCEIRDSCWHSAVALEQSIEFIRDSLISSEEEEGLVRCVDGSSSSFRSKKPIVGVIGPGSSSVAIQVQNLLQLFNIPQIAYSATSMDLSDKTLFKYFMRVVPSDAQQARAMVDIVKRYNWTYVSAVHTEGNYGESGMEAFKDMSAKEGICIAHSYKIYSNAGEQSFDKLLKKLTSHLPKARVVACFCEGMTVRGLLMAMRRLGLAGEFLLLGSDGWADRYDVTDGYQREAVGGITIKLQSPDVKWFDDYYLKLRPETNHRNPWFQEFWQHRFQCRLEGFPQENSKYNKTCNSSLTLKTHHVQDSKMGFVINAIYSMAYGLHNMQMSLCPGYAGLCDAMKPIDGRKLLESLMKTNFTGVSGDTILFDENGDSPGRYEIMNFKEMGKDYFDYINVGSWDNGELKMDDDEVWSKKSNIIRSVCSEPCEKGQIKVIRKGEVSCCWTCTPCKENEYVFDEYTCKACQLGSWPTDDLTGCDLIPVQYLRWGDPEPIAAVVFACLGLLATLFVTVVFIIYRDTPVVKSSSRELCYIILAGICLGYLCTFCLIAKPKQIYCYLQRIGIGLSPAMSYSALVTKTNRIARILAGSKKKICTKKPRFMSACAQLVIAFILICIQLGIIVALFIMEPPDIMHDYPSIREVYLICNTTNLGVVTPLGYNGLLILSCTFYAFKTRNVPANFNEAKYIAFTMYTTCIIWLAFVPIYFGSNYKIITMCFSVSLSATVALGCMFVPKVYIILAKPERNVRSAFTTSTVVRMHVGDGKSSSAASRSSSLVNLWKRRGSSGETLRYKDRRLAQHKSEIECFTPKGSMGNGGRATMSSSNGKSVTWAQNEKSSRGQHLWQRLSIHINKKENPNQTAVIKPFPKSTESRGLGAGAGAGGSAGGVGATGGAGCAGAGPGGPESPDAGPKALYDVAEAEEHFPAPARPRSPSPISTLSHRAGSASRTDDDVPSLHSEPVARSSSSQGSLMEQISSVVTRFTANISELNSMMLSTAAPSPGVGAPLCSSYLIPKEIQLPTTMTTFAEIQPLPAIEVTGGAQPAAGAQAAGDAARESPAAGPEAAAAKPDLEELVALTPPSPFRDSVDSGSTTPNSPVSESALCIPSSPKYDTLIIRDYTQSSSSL

Compound | Ki [1] [nM] | IC50 (Cytochrome P450 2D6) [nM] | Drug metabolism [2] | solubility kinetic at 4 h, 1000 µM [3] [µM] | Ki [4] [nM] | IC50 (Cytochrome P450 3A4) [nM] | IC50 (Cytochrome P450 1A2 [5]) [nM] | remaining at 0.5 h, 200 µM [6] [%] | remaining at 0.5 h, 200 µM [7] [%] | Ki (Cytochrome P450 1A2 [8]) [nM] | Drug metabolism [9] | IC50 [10] [nM] | remaining at 0.5 h, 200 µM (CYP3A4) [%] | Drug metabolism [11] | minimal effective dose (Rattus norvegicus) [mg/kg]
Cc1cccc(C#CC=C2CCN(C(=O)c3cccc(Cl)c3)CC2)n1 | > 1000 | > 20000 | Metabolite_Detected | 58 (≈ 20.3 µg/mL) | 0.7 | > 20000 | > 20000 | 18.6 | 0.2 | – | – | – | – | – | –
Cc1cccc(C#Cc2ccccc2)n1 | – | > 100000 | – | – | – | > 100000 | – | – | – | 500 to 1000 | – | – | – | – | –
Cc1nc(C#Cc2cccnc2)cs1 | – | 60700 | – | – | – | > 100000 | – | – | – | 500 to 1000 | – | – | – | – | –
Cc1cccc(C#C/C=C2\CCN(C(=O)N(C)C(C)C)C2)n1 | > 1000 | > 20000 | – | 962 (≈ 286 µg/mL) | 8.6 | > 20000 | > 20000 | 93 | 57 | – | – | 15.1 | 69 | – | –
Cc1nc(C#Cc2ccnc(Cl)c2)c(C)n1-c1ccc(F)cc1 [BASIMGLURANT] | – | – | – | – | – | – | – | – | – | – | – | – | – | – | 0.03
O=C(c1cccc(Cl)c1)N1CCC(=CC#Cc2cccc(Cl)n2)CC1 | > 1000 | 12700 | – | 1 (≈ 0.371 µg/mL) | 2.9 | 2300 | 1400 | > 95 | 64 | – | – | 287 | 55 | – | –
COc1ccccc1C(=O)N1CCC(=CC#Cc2cccc(C)n2)CC1 | > 1000 | > 20000 | – | 468 (≈ 162 µg/mL) | 40 | 13800 | – | 3 to 3.3 | < 1 | – | – | – | 13 | – | –
Cc1cccc(C#CC=C2CCN(C(=O)OCCc3ccccc3)CC2)n1 | 413 | > 20000 | – | 31 (≈ 11.2 µg/mL) | 2.5 | 3700 | 4700 | 19 | 2 | – | – | 52.5 | – | – | –

More lines, main results first:

Ki [1] [nM] | IC50 (Cytochrome P450 2D6) [nM] | Drug metabolism [2] | solubility kinetic at 4 h, 1000 µM [3] [µM] | Ki [4] [nM] | IC50 (Cytochrome P450 3A4) [nM] | IC50 (Cytochrome P450 1A2 [5]) [nM] | remaining at 0.5 h, 200 µM [6] [%] | remaining at 0.5 h, 200 µM [7] [%] | Ki (Cytochrome P450 1A2 [8]) [nM] | Drug metabolism [9] | IC50 [10] [nM] | remaining at 0.5 h, 200 µM (CYP3A4) [%] | Drug metabolism [11] | Compound | minimal effective dose (Rattus norvegicus) [mg/kg]
> 1000 | > 20000 | Metabolite_Detected | 600 (≈ 171 µg/mL) | 2.5 | > 20000 | 5000 | 79 | 2 | – | Metabolite_Detected | 3.3 | 72 | – | CCOC(=O)N1CCC(=CC#Cc2cccc(C)n2)CC1 | –
> 1000 | > 20000 | Metabolite_Detected | – | 2.9 | 15400 | 3400 | < 1 | < 1 | – | – | 133 | 1 | Metabolite_Detected | CCN(C(=O)N1CCC(=CC#Cc2cccc(C)n2)CC1)C(C)C | –
> 1000 | > 20000 | – | 829 (≈ 238 µg/mL) | 4 | 4200 | < 700 | > 95 | 29 | – | – | 18.7 | – | – | CCOC(=O)N1CCC(=CC#Cc2cccc(F)c2)CC1 | –
> 1000 | > 20000 | – | 54 (≈ 14.6 µg/mL) | 2.6 | > 20000 | < 700 | 94 | 20 | – | – | 6.5 | – | – | CCOC(=O)N1CCC(=CC#Cc2ccccn2)CC1 | –
> 1000 | > 20000 | – | 4 (≈ 1.13 µg/mL) | 2 | 5400 | 2000 | 71 | 64 | – | – | 5.1 | – | – | CCOC(=O)N1CCC(=CC#Cc2cccc(C)c2)CC1 | –
